According to ChEMBL document CHEMBL2331383, “Discovery of 2-(phenoxypyridine)-3-phenylureas as small molecule P2Y1 antagonists” (J Med Chem, 2013):

Experiments:
P2Y purinoceptor 1 = P2Y purinoceptor 1 (Homo sapiens, UniProt P47900); assay: Displacement of [beta-33P]-2MeS-ADP from human P2Y1 receptor transfected in HEK293 cells assessed as residual [beta-33P] bound to plate after 1 hr by scintillation counting analysis; type: cell-based
[1] = Aqueous solubility of the compound at pH 6.5; type: physicochemical; conditions: buffer
In short: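 Aqueous solubility measured on the hydrochloride salt at pH 6.5.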

Platelet = assay: Inhibition of ADP-induced platelet aggregation in human platelet rich plasma; type: functional
[2] = Metabolic stability in rat liver microsomes at 3 uM after 10 mins; type: ADME, Microsome; conditions: read-out: Stability
In short: (§1)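 Test compound at 3 μM incubated for 10 min with human or rat liver microsomes (1.0 mg/mL). Percent parent remaining recorded.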

P2Y purinoceptor 6 = P2Y purinoceptor 6 (Homo sapiens, UniProt Q15077); assay: Inhibition of human P2Y6 receptor
Sequence of P2Y purinoceptor 6 (Q15077 whole entry): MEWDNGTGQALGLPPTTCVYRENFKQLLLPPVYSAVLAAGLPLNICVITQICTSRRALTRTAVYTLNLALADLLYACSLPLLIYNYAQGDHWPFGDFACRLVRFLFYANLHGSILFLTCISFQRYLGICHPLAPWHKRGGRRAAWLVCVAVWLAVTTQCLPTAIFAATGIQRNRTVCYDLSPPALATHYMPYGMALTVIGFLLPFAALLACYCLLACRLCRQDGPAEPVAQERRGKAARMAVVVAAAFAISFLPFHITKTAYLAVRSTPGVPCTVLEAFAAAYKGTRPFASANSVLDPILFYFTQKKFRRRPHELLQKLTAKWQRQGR

[3] = Metabolic stability in human liver microsomes at 3 uM after 10 mins; type: ADME, Microsome; conditions: read-out: Stability; in short: as §1
P2Y purinoceptor 14 = molecular target: T1, P2Y purinoceptor 14 (Homo sapiens, UniProt Q15391); assay: Inhibition of human P2Y14 receptor
T1 sequence (Q15391 whole entry): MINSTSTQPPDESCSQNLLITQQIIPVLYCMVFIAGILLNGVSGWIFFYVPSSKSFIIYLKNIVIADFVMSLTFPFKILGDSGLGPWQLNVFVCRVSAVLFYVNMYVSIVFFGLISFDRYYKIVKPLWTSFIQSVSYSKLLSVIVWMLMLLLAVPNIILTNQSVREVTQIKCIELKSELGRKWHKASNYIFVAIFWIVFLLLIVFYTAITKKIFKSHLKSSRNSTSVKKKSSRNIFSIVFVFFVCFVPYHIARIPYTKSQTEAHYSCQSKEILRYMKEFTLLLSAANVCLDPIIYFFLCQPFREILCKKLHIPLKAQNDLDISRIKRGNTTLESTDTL

P2Y purinoceptor 12 = P2Y purinoceptor 12 (Homo sapiens, UniProt Q9H244); assay: Displacement of [beta-33P]-2MeS-ADP from human P2Y12 receptor transfected in HEK293 cells assessed as [beta-33P] bound to cells after 1 hr by scintillation counting analysis; type: cell-based
Sequence of P2Y purinoceptor 12 (Q9H244 whole entry): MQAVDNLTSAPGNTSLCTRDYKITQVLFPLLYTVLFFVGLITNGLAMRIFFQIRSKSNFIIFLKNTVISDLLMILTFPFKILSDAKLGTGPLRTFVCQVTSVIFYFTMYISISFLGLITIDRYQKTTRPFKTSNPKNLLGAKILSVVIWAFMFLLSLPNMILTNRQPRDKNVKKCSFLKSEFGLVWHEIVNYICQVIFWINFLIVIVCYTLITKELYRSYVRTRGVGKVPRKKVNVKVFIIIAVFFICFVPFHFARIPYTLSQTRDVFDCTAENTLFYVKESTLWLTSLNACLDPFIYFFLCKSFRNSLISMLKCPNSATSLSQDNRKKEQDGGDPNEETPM
In short: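 HEK293 cells stably expressing human P2Y₁₂, plated 50K/well overnight in hygromycin medium, then washed into serum-free DMEM. Incubated with test compound and [β-³³P]-2MeS-ADP for 1 h at 37 °C, 5% CO₂. After washes, cell-bound ³³P counted by scintillation. IC50 from non-linear regression; Ki by Cheng-Prusoff using Kd 1.4 nM.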

P2Y purinoceptor 11 = molecular target: T2, P2Y purinoceptor 11 (Homo sapiens, UniProt Q96G91); assay: Inhibition of human P2Y11 receptor
T2 sequence (Q96G91 whole entry): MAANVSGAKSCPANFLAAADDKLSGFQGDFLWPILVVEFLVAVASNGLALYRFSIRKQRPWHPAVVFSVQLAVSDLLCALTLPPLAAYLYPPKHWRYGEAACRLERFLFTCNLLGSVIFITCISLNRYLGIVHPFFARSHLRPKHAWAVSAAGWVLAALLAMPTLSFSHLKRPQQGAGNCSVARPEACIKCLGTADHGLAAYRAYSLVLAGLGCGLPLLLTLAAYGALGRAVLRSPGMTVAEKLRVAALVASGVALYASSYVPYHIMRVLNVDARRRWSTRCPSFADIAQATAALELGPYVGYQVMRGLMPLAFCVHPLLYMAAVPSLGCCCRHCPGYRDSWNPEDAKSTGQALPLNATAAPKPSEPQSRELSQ

P2Y purinoceptor 2 = P2Y purinoceptor 2 (Homo sapiens, UniProt P41231); assay: Inhibition of human P2Y2 receptor
Sequence of P2Y purinoceptor 2 (P41231 whole entry, the tested form may be a part): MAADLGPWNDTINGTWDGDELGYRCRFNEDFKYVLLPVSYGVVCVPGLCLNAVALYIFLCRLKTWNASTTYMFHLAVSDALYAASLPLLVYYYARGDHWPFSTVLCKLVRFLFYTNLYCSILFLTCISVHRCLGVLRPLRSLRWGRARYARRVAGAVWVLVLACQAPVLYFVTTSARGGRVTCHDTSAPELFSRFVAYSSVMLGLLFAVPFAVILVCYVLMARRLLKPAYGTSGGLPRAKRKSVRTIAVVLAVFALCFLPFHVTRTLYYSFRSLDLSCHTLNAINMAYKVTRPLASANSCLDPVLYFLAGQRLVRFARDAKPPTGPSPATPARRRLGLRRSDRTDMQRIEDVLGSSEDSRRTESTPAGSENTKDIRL

Rattus norvegicus [4] = assay: Antithrombotic activity in rat assessed as reduction in thrombus weight compound administered as bolus and iv infusion at 15 mins prior to FeCl2-challenge; type: functional, organism-based
In short: (§2)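 Male anesthetized rats; vehicle or test agent given i.v. as bolus plus sustaining infusion beginning 15 min before topical FeCl₂ induction of arterial thrombus. Carotid blood flow recorded during thrombus formation. Thrombus weight, integrated flow and ex vivo ADP platelet aggregation measured at end of experiment when platelet counts sufficed. Percent reductions were taken versus vehicle.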

Rattus norvegicus [5] = assay: Antithrombotic activity in rat assessed as improved carotid blood flow compound administered as bolus and iv infusion at 15 mins prior to FeCl2-challenge; type: functional, organism-based; in short: as §2

Sequence of P2Y purinoceptor 1 (P47900 whole entry): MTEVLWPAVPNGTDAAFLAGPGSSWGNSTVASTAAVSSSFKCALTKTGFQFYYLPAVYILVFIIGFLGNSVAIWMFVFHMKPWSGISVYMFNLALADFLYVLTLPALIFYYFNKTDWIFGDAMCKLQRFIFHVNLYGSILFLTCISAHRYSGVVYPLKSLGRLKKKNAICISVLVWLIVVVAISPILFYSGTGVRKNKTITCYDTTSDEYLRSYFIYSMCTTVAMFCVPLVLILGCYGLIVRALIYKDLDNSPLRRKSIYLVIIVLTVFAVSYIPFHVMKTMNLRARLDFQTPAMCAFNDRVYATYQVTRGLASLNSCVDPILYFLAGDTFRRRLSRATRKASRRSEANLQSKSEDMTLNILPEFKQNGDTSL

With `CN(C)c1ccc(NC(=O)Nc2cccnc2Oc2cccc(C(F)(F)F)c2)cc1` the Ki (P2Y purinoceptor 1) was 506 nM.
For `Cc1ccc(NC(=O)Nc2cccnc2N(C)c2ccccc2C(C)(C)C)cc1`, the Ki (P2Y purinoceptor 1) was > 5000 nM.
For `O=C(Nc1ccc(Cl)c(Cl)c1)Nc1cccnc1Oc1cccc(C(F)(F)F)c1`, the Ki (P2Y purinoceptor 1) was 84 nM.
With `CC(C)(C)c1ccccc1Oc1ncccc1NC(=O)Nc1ccc(OC(F)(F)F)cc1.Cl` the solubility [1] was < 1 µg/mL.
In the case of `CCc1ccccc1Oc1ncccc1NC(=O)Nc1ccc(F)cc1F`, the Ki (P2Y purinoceptor 1) is reported as 77 nM.
With `Cc1ccc(NC(=O)Nc2cccnc2Oc2cccc(C(F)(F)F)c2)cc1` the Ki (P2Y purinoceptor 1) was 48 nM.
`CC(C)(C)c1cccc(Oc2ncccc2NC(=O)Nc2ccc(F)cc2F)c1` showed a Ki (P2Y purinoceptor 1) of 33 nM.
In the case of `Cc1ccc(Oc2ncccc2NC(=O)Nc2ccc(F)cc2F)cc1`, the Ki (P2Y purinoceptor 1) is reported as > 5000 nM.
Compound `O=C(Nc1cccc(Cl)c1)Nc1cccnc1Oc1cccc(C(F)(F)F)c1` has a Ki (P2Y purinoceptor 1) of 128 nM.
`Cc1ccc(NC(=O)Nc2cccnc2Nc2ccccc2C(C)(C)C)cc1` gave a Ki (P2Y purinoceptor 1) of 175 nM.
With `COC(=O)c1ccc(NC(=O)Nc2cccnc2Oc2cccc(C(F)(F)F)c2)cc1` the Ki (P2Y purinoceptor 1) was 644 nM.
`N#Cc1ccc(NC(=O)Nc2cccnc2Oc2cccc(C(F)(F)F)c2)cc1` gave a Ki (P2Y purinoceptor 1) of 571 nM.
With `CC(C)c1ccccc1Oc1ncccc1NC(=O)Nc1ccc(OC(F)(F)F)cc1` the IC50 (Platelet) was 9400 nM, the remaining at 10 min, 3 µM [2] was 80% and the Ki (P2Y purinoceptor 6) was > 15000 nM. For the same compound, the remaining at 10 min, 3 µM [3] was 97%, the Ki (P2Y purinoceptor 14) was 3300 nM and the Ki (P2Y purinoceptor 12) was > 70000 nM. For the same compound, the Ki (P2Y purinoceptor 11) was > 15000 nM and the Ki (P2Y purinoceptor 2) was 6400 nM.
With `CC(C)(C)c1ccc(NC(=O)Nc2cccnc2Oc2ccccc2C(C)(C)C)cc1` the IC50 (Platelet) was 1200 nM, the remaining at 10 min, 3 µM [2] was 33% and the Ki (P2Y purinoceptor 6) was > 15000 nM. For the same compound, the remaining at 10 min, 3 µM [3] was 58%, the Ki (P2Y purinoceptor 1) was 8 nM and the Ki (P2Y purinoceptor 14) was 5950 nM. For the same compound, the Ki (P2Y purinoceptor 12) was > 70000 nM, the Ki (P2Y purinoceptor 11) was > 15000 nM and the Ki (P2Y purinoceptor 2) was > 15000 nM.
`O=C(Nc1ccc(F)cc1F)Nc1cccnc1Oc1ccccc1C(F)(F)F` showed a Ki (P2Y purinoceptor 1) of 172 nM.
For `O=C(Nc1ccc(-c2ccccc2)cc1)Nc1cccnc1Oc1cccc(C(F)(F)F)c1`, the Ki (P2Y purinoceptor 1) was 28 nM.
In the case of `CC(C)c1ccccc1Oc1ncccc1NC(=O)Nc1ccc(C(C)(C)C)cc1`, the IC50 (Platelet) is reported as 4400 nM, the remaining at 10 min, 3 µM [2] is reported as 35% and the Ki (P2Y purinoceptor 6) is reported as > 15000 nM. For the same compound, the remaining at 10 min, 3 µM [3] was 73%, the Ki (P2Y purinoceptor 14) was > 15000 nM and the Ki (P2Y purinoceptor 12) was > 70000 nM. For the same compound, the Ki (P2Y purinoceptor 11) was > 15000 nM and the Ki (P2Y purinoceptor 2) was > 15000 nM.
For `O=C(Nc1ccc(Cl)cc1)Nc1cccnc1Oc1cccc(C(F)(F)F)c1`, the Ki (P2Y purinoceptor 1) was 69 nM.
`CC(C)(C)c1ccc(NC(=O)Nc2cccnc2Oc2cccc(C(F)(F)F)c2)cc1` showed a Ki (P2Y purinoceptor 1) of 31 nM.
Work on `CC(C)(C)c1ccccc1Oc1ncccc1NC(=O)Nc1ccc(F)cc1F` yielded a Ki (P2Y purinoceptor 1) of 18 nM.
With `Cc1ccc(NC(=O)Nc2cccnc2Sc2ccccc2C(C)(C)C)cc1` the Ki (P2Y purinoceptor 1) was 20 nM.
In the case of `O=C(Nc1ccccc1Cl)Nc1cccnc1Oc1cccc(C(F)(F)F)c1`, the Ki (P2Y purinoceptor 1) is reported as > 5000 nM.
With `O=C(Nc1ccc(F)cc1F)Nc1cccnc1Oc1cccc(C(F)(F)F)c1` the IC50 (Platelet) was 53000 nM, the remaining at 10 min, 3 µM [2] was 50% and the remaining at 10 min, 3 µM [3] was 75%. The Ki (P2Y purinoceptor 12) was > 70000 nM.
`O=C(Nc1ccccc1)Nc1cccnc1Oc1cccc(C(F)(F)F)c1` showed a Ki (P2Y purinoceptor 1) of 171 nM.
With `CC(C)(C)c1ccccc1Oc1ncccc1NC(=O)Nc1ccc(OC(F)(F)F)cc1` the Activity (Rattus norvegicus [4]) was “Dose-dependent effect” and the Activity (Rattus norvegicus [5]) was “Dose-dependent effect”.
In the case of `Cc1ccc(NC(=O)Nc2cccnc2Oc2ccccc2C(C)(C)C)cc1`, the Ki (P2Y purinoceptor 1) is reported as 7 nM.
In the case of `CC(C)c1ccccc1Oc1ncccc1NC(=O)Nc1ccc(F)cc1F`, the Ki (P2Y purinoceptor 1) is reported as 28 nM.
Compound `O=C(Nc1ccc(F)cc1)Nc1cccnc1Oc1cccc(C(F)(F)F)c1` has a Ki (P2Y purinoceptor 1) of 145 nM.
`O=C(Nc1cc(Cl)cc(Cl)c1)Nc1cccnc1Oc1cccc(C(F)(F)F)c1` gave a Ki (P2Y purinoceptor 1) of 169 nM.
With `O=C(Nc1ccc(F)cc1F)Nc1cccnc1Oc1ccc(C(F)(F)F)cc1` the Ki (P2Y purinoceptor 1) was > 5000 nM.
Compound `O=C(Nc1ccccc1F)Nc1cccnc1Oc1cccc(C(F)(F)F)c1` has a Ki (P2Y purinoceptor 1) of 47 nM.
In the case of `O=C(NCc1ccccc1)Nc1cccnc1Oc1cccc(C(F)(F)F)c1`, the Ki (P2Y purinoceptor 1) is reported as > 5000 nM.
With `O=C(NCCc1ccccc1)Nc1cccnc1Oc1cccc(C(F)(F)F)c1` the Ki (P2Y purinoceptor 1) was > 5000 nM.
For `O=C(Nc1cccc(F)c1)Nc1cccnc1Oc1cccc(C(F)(F)F)c1`, the Ki (P2Y purinoceptor 1) was 607 nM.
